In experiment [1] the test system is Pichia kudriavzevii. Briefly: Antifungal activity against FKS1 T2080K mutation containing Candida krusei 100 isolate from acute myelogenous leukemia patient by broth microdilution method. Type of experiment: functional.
Experiment [2] deals with Pichia kudriavzevii. Put plainly: Antifungal activity against Candida krusei 98 isolate from acute myelogenous leukemia patient by broth microdilution method. Type of experiment: functional. For orientation: Broth dilution looks for growth in wells or tubes with falling amounts of substance.
For experiment [3], the target named is 1,3-beta-D-glucan synthase subunit (Pichia kudriavzevii, UniProt Q4U2W2). Briefly: Inhibition of FKS1 from Candida krusei 98 isolate. An outline of the steps: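 Glucan synthase enzyme complex isolated from the pretreatment clinical strain Ck-98 and titrated with the echinocandin. Inhibition curves were fitted with a sigmoidal variable-slope dose-response model to give IC50 in ng/ml.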
Chain of 1,3-beta-D-glucan synthase subunit (Pichia kudriavzevii, UniProt Q4U2W2) (Q4U2W2 whole entry): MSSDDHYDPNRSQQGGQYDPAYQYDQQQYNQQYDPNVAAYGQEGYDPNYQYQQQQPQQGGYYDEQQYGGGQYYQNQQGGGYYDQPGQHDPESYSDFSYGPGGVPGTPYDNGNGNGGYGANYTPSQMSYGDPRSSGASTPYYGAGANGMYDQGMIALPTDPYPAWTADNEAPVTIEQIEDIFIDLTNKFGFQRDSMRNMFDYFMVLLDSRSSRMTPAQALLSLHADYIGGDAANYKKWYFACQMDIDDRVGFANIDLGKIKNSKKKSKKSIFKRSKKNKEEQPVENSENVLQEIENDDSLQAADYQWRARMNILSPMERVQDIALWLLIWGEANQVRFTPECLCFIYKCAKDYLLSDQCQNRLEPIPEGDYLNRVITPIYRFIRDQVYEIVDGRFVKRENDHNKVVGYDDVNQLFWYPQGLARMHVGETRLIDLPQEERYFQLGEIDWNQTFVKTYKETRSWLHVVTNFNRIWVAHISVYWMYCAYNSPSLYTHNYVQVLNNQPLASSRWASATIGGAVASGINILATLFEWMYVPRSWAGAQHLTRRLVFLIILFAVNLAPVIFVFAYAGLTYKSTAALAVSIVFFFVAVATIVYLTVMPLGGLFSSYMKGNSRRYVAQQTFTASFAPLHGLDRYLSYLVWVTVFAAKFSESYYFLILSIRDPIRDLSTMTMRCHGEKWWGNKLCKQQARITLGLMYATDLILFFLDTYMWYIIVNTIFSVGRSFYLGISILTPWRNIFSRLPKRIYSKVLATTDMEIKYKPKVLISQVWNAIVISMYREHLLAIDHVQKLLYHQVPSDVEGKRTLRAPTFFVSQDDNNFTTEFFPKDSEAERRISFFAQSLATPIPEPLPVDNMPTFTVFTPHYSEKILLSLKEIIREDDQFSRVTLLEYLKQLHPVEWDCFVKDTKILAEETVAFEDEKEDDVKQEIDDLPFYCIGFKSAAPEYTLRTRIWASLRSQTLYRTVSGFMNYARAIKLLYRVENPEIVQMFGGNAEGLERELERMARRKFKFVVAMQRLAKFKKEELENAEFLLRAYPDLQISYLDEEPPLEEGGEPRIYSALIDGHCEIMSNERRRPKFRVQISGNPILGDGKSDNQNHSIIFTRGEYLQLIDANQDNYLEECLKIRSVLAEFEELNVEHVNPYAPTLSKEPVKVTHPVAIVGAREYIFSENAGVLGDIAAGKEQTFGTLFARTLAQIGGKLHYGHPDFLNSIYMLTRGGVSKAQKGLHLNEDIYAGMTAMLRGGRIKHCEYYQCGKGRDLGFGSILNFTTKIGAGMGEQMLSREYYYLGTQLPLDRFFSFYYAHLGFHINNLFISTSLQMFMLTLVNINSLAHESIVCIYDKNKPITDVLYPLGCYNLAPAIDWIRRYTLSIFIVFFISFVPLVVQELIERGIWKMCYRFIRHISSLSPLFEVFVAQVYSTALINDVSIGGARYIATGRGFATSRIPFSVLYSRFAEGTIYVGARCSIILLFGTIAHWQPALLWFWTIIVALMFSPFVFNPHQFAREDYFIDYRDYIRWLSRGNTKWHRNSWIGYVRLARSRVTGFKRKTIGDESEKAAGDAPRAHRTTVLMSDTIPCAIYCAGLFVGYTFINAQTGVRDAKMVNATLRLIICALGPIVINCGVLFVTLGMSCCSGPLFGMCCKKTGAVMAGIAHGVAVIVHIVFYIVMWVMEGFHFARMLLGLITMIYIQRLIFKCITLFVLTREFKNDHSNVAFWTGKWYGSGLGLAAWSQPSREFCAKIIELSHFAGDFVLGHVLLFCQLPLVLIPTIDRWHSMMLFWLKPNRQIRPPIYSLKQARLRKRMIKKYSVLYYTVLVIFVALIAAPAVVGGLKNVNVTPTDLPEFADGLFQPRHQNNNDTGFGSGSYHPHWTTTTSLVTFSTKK

The target of experiment [4] is 1,3-beta-D-glucan synthase subunit (Pichia kudriavzevii, UniProt Q4U2W2, F655C). Put plainly: Inhibition of FKS1 T2080K mutant from Candida krusei 100 isolate. An outline of the steps: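 Glucan synthase enzyme complex isolated from posttreatment strain Ck-100. Caspofungin titrated against the enzyme. Inhibition curve fitted with a two-site competition algorithm to give IC50 in ng/ml.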
Chain of 1,3-beta-D-glucan synthase subunit (Pichia kudriavzevii, UniProt Q4U2W2, F655C) (Q4U2W2 entry or part of it F655C): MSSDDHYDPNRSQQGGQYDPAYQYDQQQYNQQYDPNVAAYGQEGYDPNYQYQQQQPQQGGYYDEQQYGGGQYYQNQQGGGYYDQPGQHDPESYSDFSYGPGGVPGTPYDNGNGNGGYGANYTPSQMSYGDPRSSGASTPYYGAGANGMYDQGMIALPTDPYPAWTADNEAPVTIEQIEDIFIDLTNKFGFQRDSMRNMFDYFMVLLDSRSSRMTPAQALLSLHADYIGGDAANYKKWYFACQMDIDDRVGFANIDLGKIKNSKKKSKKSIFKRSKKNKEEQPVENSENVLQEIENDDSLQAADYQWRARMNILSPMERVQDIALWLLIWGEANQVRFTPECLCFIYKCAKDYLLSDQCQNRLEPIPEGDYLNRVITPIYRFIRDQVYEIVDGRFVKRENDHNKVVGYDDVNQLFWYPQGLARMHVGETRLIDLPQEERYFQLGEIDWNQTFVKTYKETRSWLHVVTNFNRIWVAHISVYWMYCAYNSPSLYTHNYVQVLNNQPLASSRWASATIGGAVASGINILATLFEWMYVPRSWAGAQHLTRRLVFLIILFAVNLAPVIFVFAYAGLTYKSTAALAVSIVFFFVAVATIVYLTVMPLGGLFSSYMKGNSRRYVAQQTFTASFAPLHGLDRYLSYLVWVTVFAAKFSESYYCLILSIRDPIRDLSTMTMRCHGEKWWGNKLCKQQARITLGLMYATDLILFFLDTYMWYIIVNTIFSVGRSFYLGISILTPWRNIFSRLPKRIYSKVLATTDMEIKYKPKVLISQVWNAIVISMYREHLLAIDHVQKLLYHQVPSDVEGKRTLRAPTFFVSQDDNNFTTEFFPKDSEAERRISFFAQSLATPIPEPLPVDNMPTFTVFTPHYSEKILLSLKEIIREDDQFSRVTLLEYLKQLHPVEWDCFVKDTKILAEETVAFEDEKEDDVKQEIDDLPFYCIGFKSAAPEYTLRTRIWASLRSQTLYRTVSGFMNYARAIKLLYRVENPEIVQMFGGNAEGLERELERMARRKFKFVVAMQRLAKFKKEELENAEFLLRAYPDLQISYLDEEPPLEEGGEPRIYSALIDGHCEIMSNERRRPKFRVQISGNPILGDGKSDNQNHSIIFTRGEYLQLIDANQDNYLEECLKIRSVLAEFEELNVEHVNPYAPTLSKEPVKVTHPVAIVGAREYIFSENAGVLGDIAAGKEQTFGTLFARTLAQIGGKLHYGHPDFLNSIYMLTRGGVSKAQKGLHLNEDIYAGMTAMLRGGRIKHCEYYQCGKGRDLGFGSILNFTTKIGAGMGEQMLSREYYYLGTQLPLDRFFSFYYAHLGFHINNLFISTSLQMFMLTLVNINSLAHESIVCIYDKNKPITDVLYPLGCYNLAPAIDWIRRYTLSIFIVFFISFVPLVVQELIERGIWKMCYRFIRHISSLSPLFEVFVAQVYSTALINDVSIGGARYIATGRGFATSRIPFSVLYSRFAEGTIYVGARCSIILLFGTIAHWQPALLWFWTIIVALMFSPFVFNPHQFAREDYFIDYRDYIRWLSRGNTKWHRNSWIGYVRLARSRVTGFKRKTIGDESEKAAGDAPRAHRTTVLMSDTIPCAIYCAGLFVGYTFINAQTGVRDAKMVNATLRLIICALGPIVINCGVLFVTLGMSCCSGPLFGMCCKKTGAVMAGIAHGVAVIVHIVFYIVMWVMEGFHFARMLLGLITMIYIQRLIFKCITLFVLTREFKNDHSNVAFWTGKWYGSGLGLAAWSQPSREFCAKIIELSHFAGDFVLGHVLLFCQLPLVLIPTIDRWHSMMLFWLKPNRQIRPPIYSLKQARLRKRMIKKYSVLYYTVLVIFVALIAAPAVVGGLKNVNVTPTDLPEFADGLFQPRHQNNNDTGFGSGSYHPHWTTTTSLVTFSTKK

Experiment [5] deals with Pichia kudriavzevii. Briefly: Ratio of MIC of FKS1 T2080K mutation containing Candida krusei 100 isolate to MIC of Candida krusei 98 isolate from acute myelogenous leukemia patient by broth microdilution method. Type of experiment: functional.

≈ marks a conversion by molar mass, not a printed value. *1 amine or outer side, *2 acyl side, *3 side chain or, on linkers, in order; H or OH if unused. Where a SMILES comes first, the peptide text is derived from it. Bridges are numbered along the chain shown (N, C = ends). [ ]: non-standard residue; d: D form. The star is where a group is joined. hTyr(3S-OH,4S-OH,3'-OSO3H) = N[C@H](C(=O)O)[C@H](O)[C@@H](O)c1ccc(O)c(OS(=O)(=O)O)c1; pTerphenylCO(4''-OnC5H11) = CCCCCOc1ccc(-c2ccc(-c3ccc(C(=O)*)cc3)cc2)cc1; Orn(4R-OH,5R-OH) = O=C([C@H](C[C@@H](O)[C@@H](O)N[*:3])N[*:1])[*:2]; hTyr(3S-OH,4S-OH) = N[C@H](C(=O)O)[C@H](O)[C@@H](O)c1ccc(O)cc1; Pro(3S-OH,4S-Me) = C[C@H]1CN[C@H](C(=O)O)[C@H]1O; X1 = CCCCCOc1ccc(-c2cc(-c3ccc(C(=O)*)cc3)no2)cc1; Gln(3R-OH) = NC(=O)C[C@@H](O)[C@H](N)C(=O)O; Hyp = O=C(O)[C@@H]1C[C@@H](O)CN1

With `CC[C@H](C)C[C@H](C)CCCCCCCCC(=O)N[C@H]1C[C@@H](O)[C@@H](NCCN)NC(=O)[C@@H]2[C@@H](O)CCN2C(=O)[C@H]([C@H](O)CCN)NC(=O)[C@H]([C@H](O)[C@@H](O)c2ccc(O)cc2)NC(=O)[C@@H]2C[C@@H](O)CN2C(=O)[C@H]([C@@H](C)O)NC1=O` [CASPOFUNGIN], the MIC – broadly, the lowest concentration that inhibits growth of the organism – with Pichia kudriavzevii [1] was determined as 8 µg/mL (≈ 7.32 µM); in the experiment with Pichia kudriavzevii [2], 0.25 µg/mL (≈ 0.229 µM). The IC50 (commonly the concentration that inhibits the measured activity by half) was 6.22 nM in experiment [3] and 3610 nM in experiment [4]. Further, the Ratio with Pichia kudriavzevii [5] turned out to be 32.

For `CCCCCOc1ccc(-c2ccc(-c3ccc(C(=O)N[C@H]4C[C@@H](O)[C@@H](O)NC(=O)[C@@H]5[C@@H](O)[C@@H](C)CN5C(=O)[C@H]([C@@H](C)O)NC(=O)[C@H]([C@H](O)[C@@H](O)c5ccc(O)cc5)NC(=O)[C@@H]5C[C@@H](O)CN5C(=O)[C@H]([C@@H](C)O)NC4=O)cc3)cc2)cc1` [ANIDULAFUNGIN] ({pTerphenylCO(4''-OnC5H11)}-[Orn(4R-OH,5R-OH)]T[Hyp][hTyr(3S-OH,4S-OH)]T[Pro(3S-OH,4S-Me)]; lactam 1-C), the MIC in the experiment with Pichia kudriavzevii [1] is 4 µg/mL (≈ 3.51 µM); against Pichia kudriavzevii [2] it was 0.25 µg/mL (≈ 0.219 µM). In addition, in the experiment with Pichia kudriavzevii [5], the Ratio stood at 16.

Turning to `CCCCCOc1ccc(-c2cc(-c3ccc(C(=O)N[C@H]4C[C@@H](O)[C@@H](O)NC(=O)[C@@H]5[C@@H](O)[C@@H](C)CN5C(=O)[C@H]([C@H](O)CC(N)=O)NC(=O)[C@H]([C@H](O)[C@@H](O)c5ccc(O)c(OS(=O)(=O)O)c5)NC(=O)[C@@H]5C[C@@H](O)CN5C(=O)[C@H]([C@@H](C)O)NC4=O)cc3)no2)cc1` [MICAFUNGIN] (X1-[Orn(4R-OH,5R-OH)]T[Hyp][hTyr(3S-OH,4S-OH,3'-OSO3H)][Gln(3R-OH)][Pro(3S-OH,4S-Me)]; lactam 1-C), the minimum inhibitory concentration (MIC) in the experiment on Pichia kudriavzevii [1] worked out at 4 µg/mL (≈ 3.15 µM); in the experiment with Pichia kudriavzevii [2], 0.25 µg/mL (≈ 0.197 µM). The Ratio with Pichia kudriavzevii [5] is reported as 16.

These data come from ChEMBL document CHEMBL1145482, “Acquired echinocandin resistance in a Candida krusei isolate due to modification of glucan synthase” (Antimicrob Agents Chemother, 2007).
